PHOSPHO1 block: PHOSPHO1 (human) inhibition; Q8TCT1; recombinant PHOSPHO1, absorbance phosphatase assay; inhibition, % at 13.3 µM; 290,000 compounds, 1.1% hits; AID 1565; in the data active = inhibition above about 60%
Target sequence (Q8TCT1 whole entry, looked up): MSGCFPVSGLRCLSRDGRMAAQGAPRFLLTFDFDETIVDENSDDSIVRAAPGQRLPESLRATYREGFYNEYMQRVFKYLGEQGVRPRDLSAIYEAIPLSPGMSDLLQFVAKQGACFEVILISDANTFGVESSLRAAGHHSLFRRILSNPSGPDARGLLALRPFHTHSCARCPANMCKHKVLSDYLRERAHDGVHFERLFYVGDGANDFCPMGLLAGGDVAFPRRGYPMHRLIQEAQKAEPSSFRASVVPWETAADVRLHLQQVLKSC
AI-2 QS modul: modulates the Vibrio harveyi AI-2 quorum sensing system; Vibrio harveyi JMH597 AI-2 luminescence/OD600 ratio, 9 h; active compounds read low; strain lacks LuxN and CqsS sensors; 0 = neutral-control median; activity change, % at 7.5 µM; 300,000 compounds, 0.4% hits; in the data active = activity change below about -75%, passing the limit was not always enough;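 also: luminescence divided by OD600 gain over 9 h not by final OD600 alone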
core dimer inh: HCV core protein dimerization inhibition; TR-FRET GST/Flag-core106 dimerization, 1536-well; inhibition, % at 5 µM; 300,000 compounds, 0.33% hits; AID 1899;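 active = inhibition above the mean of all tested compounds plus 3 SD, set per screening campaign, cut at about 45% in these data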
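Material: Tagged HCV core106 pair (GST and Flag) | Amount: GST-core106 13.5 nM, Flag-core106 17 nM | Medium: KF-containing HEPES buffer, pH 7.45, DTT, CHAPS, BSA | Reagent: Eu donor and XL665 acceptor anti-tag antibodies | Schedule: 4 h at 22.5 °C | Technique: Time-resolved FRET, ex 340 nm, em 617 and 671 nm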
ALR H2O2 inh: human ALR oxidase inhibition via reduced H2O2; P55789; purified ALR, DTT oxidation, H2O2 HRP-luminol luminescence; inhibition, % (no concentration beside the values); 290,000 compounds, 3.8% hits;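 active = mean replicate inhibition above about 79%, with every replicate also reaching it, limit read from the data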
Target sequence (P55789 whole entry, looked up): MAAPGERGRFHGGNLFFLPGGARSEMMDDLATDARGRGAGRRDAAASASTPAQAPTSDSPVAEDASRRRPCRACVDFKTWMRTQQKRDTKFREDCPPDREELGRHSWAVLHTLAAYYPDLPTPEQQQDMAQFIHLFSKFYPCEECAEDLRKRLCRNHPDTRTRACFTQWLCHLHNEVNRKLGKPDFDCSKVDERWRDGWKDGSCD
HSF1 activator: increases HSF-1 driven luciferase reporter signal; NIH3T3-HGL HSF-1 luciferase reporter, MG132, 8 h; 100% = twice DMSO control signal; activation, % at 9 µM; 300,000 compounds, 1.7% hits;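 active = mean replicate activation of at least 50% with a set share of replicates each reaching 50%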;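 also: 0% = median of the neutral control wells and 100% = twice that signal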
HSF1 inhib: HSF1 inhibition. NIH3T3-HGL HSE-luciferase, MG132-induced, luminescence 8 h; active compounds read low. activity change, negative = inhibition, % at 7.5 µM (by protocol). 300,000 compounds, 0.77% hits. AID 2098;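 active = more than half of replicate wells show activity change below -50%, luminescence cut by over half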;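 also: luciferase reports HSF-1 transcriptional activity via heat shock element; 0% = median of DMSO wells and -100% = zero luminescence signal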
* = called active by the depositor; ? = inconclusive; . = no result given. Most compounds without a hit are left out; they make up all but 6.8% or so of the library.

SMILES	PHOSPHO1 block	AI-2 QS modul	core dimer inh	ALR H2O2 inh	HSF1 activator	HSF1 inhib
COc1ccc([C@@H]2CC=C(C(=O)O)[C@H](c3cccc(Cl)c3)N2S(=O)(=O)c2ccccc2C)cc1	.	.	31	3	.	.
Cc1ccc(C(=O)NC(=S)Nc2cc(-c3nc4ccccc4s3)ccc2C)cc1	-54	14	4	28	59*	16
O=C(N/N=C/c1ccc(O)cc1)c1cc(-c2ccccc2)nc2ccccc12	14	9	12	30	13	6
Cn1c(=O)[nH]c(=O)c2c1nc(NCc1ccccc1)n2Cc1ccc(F)cc1	34	7	.	-3	-5	-2
CCC(C)[C@H](NC(=O)OC(C)(C)C)C(=O)NCC1CCC(C(=O)N[C@@H](Cc2ccccc2)C(=O)O)CC1 (stereo partly specified)	.	10	4	3	9	2
COc1ccc(/C=N/Nc2nncn2N)cc1Br	14	49	-4	.	78*	47
O=C(Nc1ccccc1)Nc1nc(-c2ccccc2)cs1	27	17	1	-1	3	-9
Cc1ccccc1C(=O)Nc1nnc(-c2ccc(F)cc2)o1	-5	-82*	2	.	-1	-6
CSc1nnc([C@@H]2CCCN2C(=O)OC(C)(C)C)o1	-4	40	-1	-22	-1	-3
CCC1(c2ccccc2)NC(=O)N(CC(=O)Nc2ccc3c(C)cc(=O)oc3c2)C1=O (stereo unspecified)	.	15	6	-16	36	21
COC(=O)CSc1nc(-c2ccccc2)cc(-c2ccco2)c1C#N	44	36	15	95*	33	8
Cc1cnc(CNC(=O)CC2C(=O)NCCN2Cc2cccc(F)c2F)cn1 (stereo unspecified)	34	-2	-4	1	13	-1
Cn1nnnc1Sc1ncnc2scc(-c3ccc[nH]3)c12	.	.	.	94*	.	.
O=C(COC(=O)Cc1cccc(C(F)(F)F)c1)NC1CCS(=O)(=O)C1 (stereo unspecified)	.	6	-2	-10	-7	-7
CCOC(=O)c1c(C)[nH]c(C)c1S(=O)(=O)N1CCCCC1	7	17	-5	-2	57*	25
Oc1ccc(-c2cnns2)c(O)c1	-3	20	-12	99*	36	31
CCC(C)Sc1nc2c(c(=O)[nH]1)C(c1cccs1)C1=C(CCCC1=O)N2 (stereo unspecified)	-1	45	57*	.	-1	-3
CCCc1cc(=O)oc2cc(C)cc(OCC(=O)N3CCC(C(=O)O)CC3)c12	23	19	-5	-20	-2	-4
COc1ccc(Cl)cc1NC(=O)c1ccc2c(SCC(=O)O)c3c(nc2c1)CCCC3	12	-8	0	11	29	15
CC(C)(C)OC(=O)C[C@H]1C/C=C\C[C@@H](CC(=O)N[C@@H](CO)Cc2ccccc2)C(=O)N2CCC[C@@H]2COC1=O	.	.	.	1	.	.
CCCc1ccc2oc(C(=O)NCCN3CCCC(C(N)=O)C3)c(C)c2c1 (stereo unspecified)	-7	10	-3	-1	-9	5
O=C(CSCc1ccc(Cl)cc1)NN=C1CCCC1	-5	-3	-2	10	9	-1
COCCOC(=O)/C(C#N)=C/c1cn(Cc2ccccc2)nc1-c1cccnc1	-1	35	-3	5	34	6
CCOC(=O)c1sc(NC(=O)CSc2nc3cccnc3n2C)nc1C	28	23	12	72	-1	0
C(=N\Nc1nc2ccccc2s1)/c1cccs1	25	20	-14	89*	?	15
SMILES	PHOSPHO1 block	AI-2 QS modul	core dimer inh	ALR H2O2 inh	HSF1 activator	HSF1 inhib
CCN1C(=O)c2cccc3c(S(=O)(=O)Nc4ncccc4C)ccc1c23	23	6	-2	-18	89*	41
CCN(CC)CCn1c2c(c(SCC(=O)Nc3cccc4ccccc34)nc1=O)CCC2	.	22	1	97*	26	4
Cc1ccccc1C(=O)Nc1sc(C)c(C)c1C(=O)c1ccccc1	-86	4	1	4	37	12
NNC(=O)c1c(O)c2cccc3c2n(c1=O)CCC3	24	-2	-11	.	-3	-3
N#C/C(=C/c1ccc(OCc2ccc(C(=O)O)cc2)cc1)C(=O)Nc1ccccc1	-6	13	0	13	11	-1
COc1ccc([C@H]2CC(=O)C=C(c3cccc(OC)c3OC)C2)cc1OC	.	.	.	-4	.	.
CC(C)OC(=O)CSc1nnc(-c2ccncc2)n1N	-6	29	0	.	-3	-3
COc1ccc(/C=N/Nc2nc3ccccc3[nH]2)cc1OC	-4	26	-41	99*	369*	324
CC(C)(C)NC(=O)CSc1ncnc2c1nnn2Cc1ccccc1Cl	16	40	6	23	112*	86
Nc1c(C(=O)Nc2ccc3c(c2)OCCO3)nnn1Cc1ccc(Br)cc1	.	21	2	-5	56*	30
CCn1c(SCC(=O)Nc2ccc(C(=O)OC)cc2)nc2cccnc21	-3	31	-9	-8	25	-1
CC(C)CC(NC(=O)c1ccc(Cl)cc1)C(=O)OCc1cc([N+](=O)[O-])cc2c1OCOC2 (stereo unspecified)	3	14	16	-20	4	0
CC(=O)c1cccc(NC(=O)C(C)OC(=O)CN2C(=O)NC(C)(C)C2=O)c1 (stereo unspecified)	.	.	.	-6	.	.
CN(C)c1cccc(C(=O)NNC(=S)NC2CC3CCC2C3)c1 (stereo unspecified)	-7	16	-1	85*	23	5
COc1ccc(N2CCN(C(c3cccs3)C(C)NC(=O)C(=O)N3CCOCC3)CC2)cc1 (stereo unspecified)	65*	-2	-17	?	-13	-4
CCC(CO)n1c(SCc2cc([N+](=O)[O-])cc3c2OCOC3)nc2ccccc2c1=O (stereo unspecified)	-1	31	7	-8	56*	33
COC(=O)c1sc(-c2cccs2)cc1NC(=O)/C=C/C(=O)O	13	2	-16	98*	5	11
O=C1NN(c2ccccc2)C(=O)/C1=C\c1ccccc1	14	12	.	90*	14	1
CC(=NNC(=O)c1cccc(S(=O)(=O)N2CCOCC2)c1)c1ccc(Cl)cc1	.	.	.	-3	.	.
CCc1nc(Nc2ccc(O)cc2)c2oc3ccccc3c2n1	.	19	-3	93*	18	1
CCOc1cc(C(=O)N/N=C/C(Br)=C/c2ccccc2)cc(OCC)c1OCC	-12	27	17	-20	87*	95
CCOC(=O)C1C(=O)CC(C)(O)C(C(=O)OCC)C1c1ccc(OC)cc1 (stereo unspecified)	-26	18	3	-6	5	-6
CCOc1nc(C)ccc1-c1noc(-c2ccccn2)n1	18	6	2	-2	-1	1
c1ccc(CN2CCC(=NNc3nc4ccccc4[nH]3)CC2)cc1	-6	34	-6	99*	11	2
CCc1ccccc1NC(=O)COc1cccc2ccc(C)nc12	7	1	0	-6	-82	-77*

Screens as filed in PubChem BioAssay.
